The source made the active and inactive calls. The calls are words filed in the database; no cut-off is given here.

In one assay the target is T1, Alpha-2A adrenergic receptor (Homo sapiens) (UniProt P08913).
T1 sequence (whole entry): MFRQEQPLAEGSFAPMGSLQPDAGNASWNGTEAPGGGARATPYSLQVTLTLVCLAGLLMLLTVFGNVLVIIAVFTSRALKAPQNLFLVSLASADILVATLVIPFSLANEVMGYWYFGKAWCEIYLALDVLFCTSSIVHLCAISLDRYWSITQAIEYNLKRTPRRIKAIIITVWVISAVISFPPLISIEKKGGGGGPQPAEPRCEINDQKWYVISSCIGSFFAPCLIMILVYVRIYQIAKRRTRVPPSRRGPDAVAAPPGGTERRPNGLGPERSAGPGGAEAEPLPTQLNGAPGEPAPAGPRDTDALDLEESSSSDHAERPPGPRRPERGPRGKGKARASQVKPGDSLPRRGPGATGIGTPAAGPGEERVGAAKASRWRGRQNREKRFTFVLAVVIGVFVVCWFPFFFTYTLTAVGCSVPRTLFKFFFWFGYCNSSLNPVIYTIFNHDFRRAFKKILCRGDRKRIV
The assay is described as follows: Inverse agonist activity at adrenergic alpha2A receptor expressed in HEK293 cells coexpressing yellow fluorescent and cyan fluorescent protein assessed as increase in resonance signal at 100 uM by FRET assay. The assay is classed as functional, cell-based. In short, it runs like this: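 Single HEK293 cells expressing α2AAR tagged with CFP/YFP were grown on coverslips and kept at room temperature. They were continuously superfused with HEPES buffer at pH 7.4 (137 mM NaCl, 0.1% BSA), and ligand was applied by solenoid-valve rapid superfusion. YFP and CFP emissions were recorded by dual-emission photometry on a 100× oil objective. FRET was taken as the spillover-corrected ratio FYFP/FCFP, with photobleaching drift subtracted where needed.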
Turning to `COC1(C2=NCCN2)COc2ccccc2O1` (stereo unspecified), the outcome was Active. Same read-out and setting: next, `CN1CC[C@]2(CCN3CCc4c(oc5ccccc45)[C@@H]3C2)N(C)C1=O`: “Active”.

In the next assay the target is T1, Alpha-2A adrenergic receptor (Homo sapiens). The assay is described as follows: Partial agonist activity at adrenergic alpha2A receptor expressed in HEK293 cells coexpressing yellow fluorescent and cyan fluorescent protein assessed as effect on kinetics of receptor conformational change by FRET assay. Format: functional, cell-based. In short, it runs like this:
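HEK293 cells expressing α2AAR tagged with CFP/YFP were superfused rapidly with ligand at room temperature. The time course of the corrected FYFP/FCFP ratio was fitted with a monoexponential equation to give kobs. kobs was then plotted against the percentage FRET change.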
`Clc1cccc(Cl)c1NC1=NCCN1`: the outcome was Active. The same measure, in the same setting: for `NCCc1ccc(O)c(O)c1` the value was “Active”; for `COc1nc(C)nc(Cl)c1NC1=NCCN1`, “Active”. Turning to `Cc1cc(C(C)(C)C)c(O)c(C)c1CC1=NCCN1`, the result was Active.

Values taken from ChEMBL document CHEMBL1221166, “Molecular basis of inverse agonism in a G protein-coupled receptor” (Nat Chem Biol, 2005).
